# ChEMBL document CHEMBL1137156, “Novel substituted 4-phenyl-[1,3]dioxanes: potent and selective orexin receptor 2 (OX(2)R) antagonists” (Bioorg Med Chem Lett, 2004)
# Experiments:
# [1] = species on record: Homo sapiens; assay: Selectivity of Orexin type 2 receptor over Orexin type 1 receptor
# [2] = target: T1, Orexin/Hypocretin receptor type 1 (Homo sapiens, UniProt O43613); assay: Binding affinity towards human orexin receptor type 1 was determined using [125I]-Orexin A as radio ligand
# T1 sequence (O43613 whole entry): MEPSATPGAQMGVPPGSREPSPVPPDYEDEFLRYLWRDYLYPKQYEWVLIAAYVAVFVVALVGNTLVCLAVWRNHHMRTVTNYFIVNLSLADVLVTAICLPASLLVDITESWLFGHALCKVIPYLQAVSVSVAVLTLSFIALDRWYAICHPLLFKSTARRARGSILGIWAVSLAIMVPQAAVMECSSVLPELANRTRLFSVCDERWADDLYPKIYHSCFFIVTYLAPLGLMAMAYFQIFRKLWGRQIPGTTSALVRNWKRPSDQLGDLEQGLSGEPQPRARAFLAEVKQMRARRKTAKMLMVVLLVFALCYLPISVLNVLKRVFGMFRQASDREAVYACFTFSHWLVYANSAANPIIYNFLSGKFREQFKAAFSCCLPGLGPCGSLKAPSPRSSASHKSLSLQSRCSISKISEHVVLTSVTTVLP
# In short: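 Clonal CHO-K1 cells expressing the orexin receptor, grown adherent on poly-D-lysine-coated plates. Binding in Dulbecco's PBS with 0.1% w/v BSA, 10⁵ cpm ¹²⁵I-orexin A (2200 Ci/mmol) plus test compound, 90-120 min at room temperature. Wells washed with iced buffer, then scintillation counted. Ki with 95% confidence intervals from N = 3 assays.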
# [3] = target: T2, Orexin receptor type 2 (Homo sapiens, UniProt O43614); assay: Binding affinity towards human orexin receptor type 2 was determined using [125I]-Orexin A as radio ligand
# T2 sequence (O43614 whole entry): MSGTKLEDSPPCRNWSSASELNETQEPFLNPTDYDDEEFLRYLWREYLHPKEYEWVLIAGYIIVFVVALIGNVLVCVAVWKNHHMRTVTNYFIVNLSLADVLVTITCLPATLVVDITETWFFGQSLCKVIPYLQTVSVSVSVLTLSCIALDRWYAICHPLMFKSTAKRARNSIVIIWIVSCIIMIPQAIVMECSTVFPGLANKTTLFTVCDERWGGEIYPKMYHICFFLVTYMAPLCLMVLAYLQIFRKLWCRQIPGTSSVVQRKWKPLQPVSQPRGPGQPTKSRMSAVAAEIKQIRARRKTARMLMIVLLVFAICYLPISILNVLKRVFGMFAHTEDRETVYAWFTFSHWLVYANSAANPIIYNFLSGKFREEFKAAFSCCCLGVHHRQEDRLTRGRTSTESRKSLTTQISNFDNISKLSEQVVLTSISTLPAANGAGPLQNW
# [4] = target: T3, Orexin receptor type 2 (Homo sapiens) (UniProt O43614); assay: Antagonistic activity towards intracellular calcium levels in cells expressing Orexin receptor type 2; type: functional, cell-based
# T3 sequence (whole entry): T2 sequence (O43614 whole entry)
# In short: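 Fluo-3 AM-loaded cells expressing OX2R, intracellular Ca⁺⁺ fluorescence. […] For compounds with OX2R pKi above 6.3, pKB came from the orexin B EC50 and IC50s from antagonist dilutions, all on one 96-well plate.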
Selectivity [1],Ki [2] [µM],Ki [3] [µM],pKb [4],SMILES
> 100,> 10,0.0794,6,CC1(C)OC[C@H](NC(=O)Nc2ccccc2Cl)[C@H](c2ccccc2)O1
> 70,> 10,0.126,,Cc1ccc(NC(=O)N[C@H]2COC(C)(C)O[C@H]2c2ccccc2)c(C)c1
30,2,0.0794,,CC1(C)OC[C@H](NC(=O)Nc2ccccc2-c2ccsc2)[C@H](c2ccccc2)O1
600,3.16,0.00501,7.9,CC1(C)OC[C@H](NC(=O)Nc2ccc(Br)cc2Br)[C@H](c2ccccc2)O1
> 40,> 10,0.251,,CC1(C)OC[C@H](NC(=O)Nc2ccc(Br)cc2)[C@H](c2ccccc2)O1
> 900,> 5.01,0.00631,,CC1(C)OC[C@H](NC(=O)Nc2ccc(Br)cc2Cl)[C@H](c2ccccc2)O1
> 4,> 10,2.51,,COc1ccccc1NC(=O)N[C@H]1COC(C)(C)O[C@H]1c1ccccc1
100,2.51,0.02,7,CC1(C)OC[C@H](NC(=O)Nc2ccc(Cl)cc2Cl)[C@H](c2ccccc2)O1
20,1,0.0501,,CC1(C)OC[C@H](NC(=O)Nc2ccccc2-c2cccs2)[C@H](c2ccccc2)O1
> 4,> 10,2.51,,CC(C)c1ccccc1NC(=O)N[C@H]1COC(C)(C)O[C@H]1c1ccccc1
> 70,> 5.01,0.0794,6.5,CC1(C)OC[C@H](NC(=O)Nc2ccccc2I)[C@H](c2ccccc2)O1
> 80,> 5.01,0.0631,,Cc1ccc(Cl)c(NC(=O)N[C@H]2COC(C)(C)O[C@H]2c2ccccc2)c1
> 20,> 10,0.398,,CC1(C)OC[C@H](NC(=O)Nc2ccccc2F)[C@H](c2ccccc2)O1
,2,,6.3,CC1(C)OC[C@H](NC(=O)Nc2ccccc2Br)[C@H](c2ccccc2)O1
> 100,> 10,0.1,,CC1(C)OC[C@H](NC(=O)Nc2ccccc2C(F)(F)F)[C@H](c2ccccc2)O1
> 20,> 10,0.501,,CC1(C)OC[C@H](NC(=O)Nc2ccccc2)[C@H](c2ccccc2)O1
> 80,> 5.01,0.0631,,CC1(C)OC[C@H](NC(=O)Nc2cc(Cl)ccc2Cl)[C@H](c2ccccc2)O1
200,> 10,0.0398,,Cc1cc(Br)ccc1NC(=O)N[C@H]1COC(C)(C)O[C@H]1c1ccccc1
> 9,> 10,1,,CC1(C)OC[C@H](NC(=O)Nc2cccc(Br)c2)[C@H](c2ccccc2)O1

SMILES,Selectivity [1],Ki [2] [µM],Ki [3] [µM],pKb [4]
CC1(C)OC[C@H](NC(=O)Nc2ccccc2-c2ccccc2)[C@H](c2ccccc2)O1,4,0.501,0.1,
CC1(C)OC[C@H](/N=C(\S)Nc2ccc(Cl)cc2Cl)[C@H](c2ccccc2)O1,> 50,> 10,0.2,
CC1(C)OC[C@H](NC(=O)Nc2ccccc2-c2cccc(Cl)c2)[C@H](c2ccccc2)O1,6,0.501,0.0794,
CC1(C)OC[C@H](NC(=O)c2ccc(Cl)cc2Cl)[C@H](c2ccccc2)O1,> 50,> 10,0.2,
CC1(C)OC[C@H](NC(=O)Oc2ccccc2Cl)[C@H](c2ccccc2)O1,> 6,> 10,1.58,
CC1(C)OC[C@H](NC(=O)Nc2c(Cl)cccc2Cl)[C@H](c2ccccc2)O1,> 2,> 10,> 5.01,
CC1(C)OC[C@H](NC(=O)Nc2ccccc2-c2cccnc2)[C@H](c2ccccc2)O1,> 20,> 5.01,0.316,
CC1(C)OC[C@H](NC(=O)Nc2ccccc2-c2ccccc2Cl)[C@H](c2ccccc2)O1,5,0.126,0.0251,
CC1(C)OC[C@H](/N=C(\S)Nc2ccccc2Br)[C@H](c2ccccc2)O1,> 30,> 10,0.398,
CC1(C)OC[C@H](NC(=O)Cc2ccccc2Br)[C@H](c2ccccc2)O1,> 7,> 10,1.58,
Cc1ccc(/N=C(\NC#N)N[C@H]2COC(C)(C)O[C@H]2c2ccccc2)c(Br)c1,> 8,> 10,1.26,
